ChEMBL document CHEMBL3244146, “Pyranenamines: a new series of antiallergic compounds” (1979)

Key:
Rattus norvegicus [1] = test: Antiallergic activity in rat assessed as inhibition of egg albumin-induced passive cutaneous anaphylaxis at 25 mg/kg, po treated for 15 mins followed by egg albumin-challenge measured after 30 mins relative to control; assay type: functional
Outline: (§1)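 Oral PCA in rats: intradermal antiserum at four back sites (dose giving ~12×12 mm wheal), compound po 48 h later, 15 min before iv challenge with 0.5 mL saline containing 5 mg Evans blue plus 5 mg egg albumin; skin bluing read 30 min after challenge on two axes per wheal; six rats per dose versus ≥6 vehicle controls; percent inhibition from mean wheal size, one-sided t test.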

Rattus norvegicus [2] = test: Antiallergic activity in rat assessed as inhibition of egg albumin-induced passive cutaneous anaphylaxis at 3.4 mg/kg, iv treated for 30 secs followed by egg albumin-challenge measured after 30 mins relative to control; assay type: functional; settings: 0.5 h
[3] = Antiallergic activity in passively sensitized rhesus monkey lungs assessed as inhibition of antigen-induced histamine release at 5 x 10^-5 M by fluorometric analysis relative to control; assay type: functional, Macaca mulatta, Lung
Outline: (§2)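 Passively sensitized fragmented lung from a young adult male rhesus monkey, challenged with IgE-antihuman IgE; histamine release measured fluorometrically and SRS-A estimated by guinea pig ileum bioassay; inhibition relative to control; replicates given as number of separate lung preparations.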

[4] = Antiallergic activity in passively sensitized rhesus monkey lungs assessed as inhibition of antigen-induced histamine release at 1 x 10^-5 M by fluorometric analysis relative to control; assay type: functional, Macaca mulatta, Lung; outline: as §2
Lung [5] = test: Antiallergic activity in passively sensitized albino rat lungs assessed as inhibition of antigen-induced histamine release at 1 x 10^-8 M by fluorometric analysis relative to control; assay type: functional
Outline: (§3)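 Fragmented lung from adult male Charles River albino rats, passively sensitized, then antigen-challenged with compound present; released histamine measured fluorometrically; inhibition reported relative to control, with replicate count given as number of separate lung preparations.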

[6] = Antiallergic activity in passively sensitized rhesus monkey lungs assessed as inhibition of antigen-induced slow reacting substance of anaphylaxis release at 1 x 10^-5 M relative to control; assay type: functional, Macaca mulatta, Lung; outline: as §2
[7] = Antiallergic activity in passively sensitized rhesus monkey lungs assessed as inhibition of antigen-induced slow reacting substance of anaphylaxis release at 5 x 10^-5 M relative to control; assay type: functional, Macaca mulatta, Lung; outline: as §2
Lung [8] = test: Antiallergic activity in passively sensitized albino rat lungs assessed as inhibition of antigen-induced histamine release at 1 x 10^-6 M by fluorometric analysis relative to control; assay type: functional; outline: as §3
Lung [9] = test: Antiallergic activity in passively sensitized albino rat lungs assessed as inhibition of antigen-induced histamine release at 1 x 10^-7 M by fluorometric analysis relative to control; assay type: functional; outline: as §3
Lung [10] = test: Antiallergic activity in passively sensitized albino rat lungs assessed as inhibition of antigen-induced histamine release at 1 x 10^-9 M by fluorometric analysis relative to control; assay type: functional; outline: as §3
Lung [11] = test: Antiallergic activity in passively sensitized albino rat lungs assessed as inhibition of antigen-induced histamine release at 1 x 10^-5 M by fluorometric analysis relative to control; assay type: functional; outline: as §3
Rattus norvegicus [12] = test: Antiallergic activity in rat assessed as inhibition of egg albumin-induced passive cutaneous anaphylaxis at 0.2 mg/kg, iv treated for 30 secs followed by egg albumin-challenge measured after 30 mins relative to control; assay type: functional; settings: 0.5 h
[13] = Antiallergic activity in passively sensitized rhesus monkey lungs assessed as inhibition of antigen-induced slow reacting substance of anaphylaxis release at 5 x 10^-6 M relative to control; assay type: functional, Macaca mulatta, Lung; outline: as §2
[14] = Antiallergic activity in passively sensitized rhesus monkey lungs assessed as inhibition of antigen-induced histamine release at 5 x 10^-6 M by fluorometric analysis relative to control; assay type: functional, Macaca mulatta, Lung; outline: as §2
Rattus norvegicus [15] = test: Antiallergic activity in iv dosed rat assessed as inhibition of egg albumin-induced passive cutaneous anaphylaxis treated for 30 secs followed by egg albumin-challenge measured after 30 mins; assay type: functional; settings: 0.5 h, read-out: ID50 (the source's name)
Rattus norvegicus [16] = test: Antiallergic activity in po dosed rat assessed as inhibition of egg albumin-induced passive cutaneous anaphylaxis treated for 15 mins followed by egg albumin-challenge measured after 30 mins; assay type: functional; settings: read-out: ID50 (the source's name); outline: as §1
[17] = Antiallergic activity in passively sensitized rhesus monkey lungs assessed as inhibition of antigen-induced slow reacting substance of anaphylaxis release at 1 x 10^-4 M relative to control; assay type: functional, Macaca mulatta, Lung; outline: as §2
[18] = Antiallergic activity in passively sensitized rhesus monkey lungs assessed as inhibition of antigen-induced histamine release at 1 x 10^-4 M by fluorometric analysis relative to control; assay type: functional, Macaca mulatta, Lung; outline: as §2
Rattus norvegicus [19] = test: Antiallergic activity in rat assessed as inhibition of egg albumin-induced passive cutaneous anaphylaxis at 50 mg/kg, po treated for 15 mins followed by egg albumin-challenge measured after 30 mins relative to control; assay type: functional; outline: as §1
Rattus norvegicus [20] = test: Ratio of DSCG ID50 to compound ID50 for antiallergic activity in iv dosed rat; assay type: functional
[21] = Antiallergic activity in passively sensitized rhesus monkey lungs assessed as inhibition of antigen-induced histamine release at 1 x 10^-6 M by fluorometric analysis relative to control; assay type: functional, Macaca mulatta, Lung; outline: as §2
[22] = Antiallergic activity in passively sensitized rhesus monkey lungs assessed as inhibition of antigen-induced slow reacting substance of anaphylaxis release at 1 x 10^-6 M relative to control; assay type: functional, Macaca mulatta, Lung; outline: as §2
Lung [23] = test: Antiallergic activity in passively sensitized albino rat lungs assessed as inhibition of antigen-induced histamine release at 2.7 x 10^-4 M by fluorometric analysis relative to control; assay type: functional; outline: as §3
Lung [24] = test: Antiallergic activity in passively sensitized albino rat lungs assessed as inhibition of antigen-induced histamine release at 1.3 x 10^-3 M by fluorometric analysis relative to control; assay type: functional; outline: as §3
[25] = Antiallergic activity in passively sensitized rhesus monkey lungs assessed as inhibition of antigen-induced slow reacting substance of anaphylaxis release at 2.7 x 10^-4 M relative to control; assay type: functional, Macaca mulatta, Lung; outline: as §2
[26] = Antiallergic activity in passively sensitized rhesus monkey lungs assessed as inhibition of antigen-induced slow reacting substance of anaphylaxis release at 1.3 x 10^-3 M relative to control; assay type: functional, Macaca mulatta, Lung; outline: as §2
[27] = Antiallergic activity in passively sensitized rhesus monkey lungs assessed as inhibition of antigen-induced histamine release at 2.7 x 10^-4 M by fluorometric analysis relative to control; assay type: functional, Macaca mulatta, Lung; outline: as §2
[28] = Antiallergic activity in passively sensitized rhesus monkey lungs assessed as inhibition of antigen-induced slow reacting substance of anaphylaxis release at 5.3 x 10^-5 M relative to control; assay type: functional, Macaca mulatta, Lung; outline: as §2
[29] = Antiallergic activity in passively sensitized rhesus monkey lungs assessed as inhibition of antigen-induced histamine release at 1.3 x 10^-3 M by fluorometric analysis relative to control; assay type: functional, Macaca mulatta, Lung; outline: as §2
Lung [30] = test: Antiallergic activity in passively sensitized albino rat lungs assessed as inhibition of antigen-induced histamine release at 5.3 x 10^-5 M by fluorometric analysis relative to control; assay type: functional; outline: as §3
[31] = Antiallergic activity in passively sensitized rhesus monkey lungs assessed as inhibition of antigen-induced histamine release at 5.3 x 10^-5 M by fluorometric analysis relative to control; assay type: functional, Macaca mulatta, Lung; outline: as §2

CC(=O)C1=C(O)/C(=C(\C)Nc2ccc(N)c(O)c2)C(=O)OC1=O
inhibition in vivo at 25 mg/kg (Rattus norvegicus [1]): 40%
inhibition in vivo at 3.4 mg/kg (Rattus norvegicus [2]): 50%

CC(=O)Nc1cc(N/C(C)=C2\C(=O)OC(=O)C(C(C)=O)=C2O)ccc1O
inhibition (INH) [3]: 25%
inhibition (INH) [4]: -31%
inhibition (INH) (Lung [5]): 53%
inhibition in vivo at 25 mg/kg (Rattus norvegicus [1]): 50%
inhibition (INH) [6]: 5%
inhibition (INH) [7]: 33%
inhibition (INH) (Lung [8]): 76%
inhibition (INH) (Lung [9]): 88%
inhibition (INH) (Lung [10]): 43%
inhibition (INH) (Lung [11]): 86%
inhibition in vivo at 0.2 mg/kg (Rattus norvegicus [12]): 50%
inhibition (INH) [13]: -11%
inhibition (INH) [14]: -32%

CC(=O)C1=C(O)/C(=C(\C)Nc2ccc(O)c(NC(=O)C(C)C)c2)C(=O)OC1=O
inhibition (INH) (Lung [8]): 78%
inhibition (INH) (Lung [9]): 81%
ED50 (Rattus norvegicus [15]): 0.2 mg/kg
ED50 (Rattus norvegicus [16]): 3.3 mg/kg

CC(=O)C1=C(O)/C(=C(\C)Nc2cc(N)cc(O)c2)C(=O)OC1=O.Cl
inhibition (INH) [4]: -0.7%
inhibition (INH) [17]: 18%
inhibition (INH) [6]: 5%
inhibition (INH) [18]: 24%
ED50 (Rattus norvegicus [15]): 0.5 mg/kg
ED50 (Rattus norvegicus [16]): 8 mg/kg

CCC(=O)Nc1cc(NC(=O)CC)cc(N/C(C)=C2\C(=O)OC(=O)C(C(C)=O)=C2O)c1
inhibition in vivo at 50 mg/kg (Rattus norvegicus [19]): 14%
ED50 (Rattus norvegicus [15]): 0.003 mg/kg

CC(=O)C1=C(O)/C(=C(\C)Nc2cc(NC(=O)C(O)CO)cc(NC(=O)C(O)CO)c2)C(=O)OC1=O (stereo not drawn)
inhibition (INH) [4]: -20%
inhibition (INH) [17]: 7%
inhibition (INH) [6]: -0.5%
Ratio (Rattus norvegicus [20]): 1000
inhibition (INH) [18]: 7%
inhibition (INH) [21]: -30%
ED50 (Rattus norvegicus [15]): 0.0009 mg/kg
inhibition (INH) [22]: -7%
ED50 (Rattus norvegicus [16]): 2.9 mg/kg

CC(=O)C1=C(O)/C(=C(\C)Nc2cc(NS(C)(=O)=O)cc(NS(C)(=O)=O)c2)C(=O)OC1=O
inhibition in vivo at 50 mg/kg (Rattus norvegicus [19]): 9%
ED50 (Rattus norvegicus [15]): 0.3 mg/kg

O=C([O-])c1cc(=O)c2c(OCC(O)COc3cccc4oc(C(=O)[O-])cc(=O)c34)cccc2o1.[Na+].[Na+] [CROMOLYN SODIUM]
inhibition (INH) (Lung [23]): 47%
inhibition (INH) (Lung [24]): 56%
inhibition (INH) [25]: 36%
inhibition (INH) [26]: 27%
inhibition (INH) [27]: 37%
inhibition (INH) [28]: 24%
inhibition (INH) [29]: 54%
ED50 (Rattus norvegicus [15]): 0.9 mg/kg
inhibition (INH) (Lung [30]): 32%
inhibition (INH) [31]: 11%
